Consider three compounds from ChEMBL document CHEMBL1121486, “Synthesis of nitrosourea derivatives of pyridine and piperidine as potential anticancer agents” (1980).

Common to all, as to details: route intraperitoneal
The subject of test [1] is L1210. As to the kind of experiment: Compound tested for activity against mouse leukemia L1210 tumor (Intraperitoneally implanted) after single ip injection on day 1 at optimal dose of 100 mg/kg (Dose range 256-16). It is filed as functional. In a few lines: (§1)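 L1210 leukaemia implanted intraperitoneally in mice. Compound given over a dose range (mg/kg); optimum dose selected. Survivors for toxicity recorded day 5 post-injection. Measures: T – C body weight difference (g), % T/C, and cures, defined as 30-day survivors.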

Test [2] relates to L1210. Briefly: Effect of compound on mouse leukemia L1210 tumor (Intraperitoneally implanted) after single dose injected intraperitoneally on day 1 recorded as animal weight difference of the treated and the control (T-C) at OD of 100 mg/kg. It is filed as functional. In a few lines:
as §1

For test [3], the system named is L1210. As to the kind of experiment: The effect of compound on mouse leukemia L1210 tumor (Intraperitoneally implanted)after single dose injected intraperitoneally on day 1 […] at OD of 100 mg/kg. It is filed as functional.
Test [4] concerns L1210. Briefly: Compound tested for toxicity against mouse leukemia L1210 tumor (Intraperitoneally implanted) after single ip injection on day 1 at optimal dose (OD) of 100 mg/kg on the 5th day after the injection of the compound; (6/6). It is filed as functional.
In test [5] the test system is L1210. Briefly: Compound tested for activity against mouse leukemia L1210 tumor (Intraperitoneally implanted) after single ip injection on day 1 at optimal dose of 100 mg/kg (Dose range 400-12.5). It is filed as functional. In a few lines:
as §1

Test [6] concerns L1210. As to the kind of experiment: Compound tested for toxicity against mouse leukemia L1210 tumor (Intraperitoneally implanted) after single ip injection on day 1 at optimal dose (OD) of 12.5 mg/kg on the 5th day after the injection of the compound; (5/5).

The structures appear in SMILES notation.

Compound `CCN1CCCC(NC(=O)N(CCCl)N=O)C1.O=C(O)/C=C\C(=O)O` (configuration not stated) gave an Optimal dose in the test with L1210 [1] of 128 mg/kg. For the same compound, the T-C with L1210 [2] was -5.9 g. The T/C (usually the ratio of treated to control) in the test on L1210 [3] was determined as 235%. This compound had a Survival in the test with L1210 [4] of 6.

As for `O=C(O)/C=C\C(=O)O.O=NN(CCCl)C(=O)Nc1cccnc1`, in the test on L1210 [5], the Optimal dose was 12.5 mg/kg. In the test with L1210 [2], this compound displayed a T-C of -7 g. Moreover, the T/C with L1210 [3] came to 126%. In the test on L1210 [6], this compound returned a Survival of 5.

The compound `CCCCN1CCC(NC(=O)N(CCCl)N=O)CC1.O=C(O)/C=C\C(=O)O` gave an Optimal dose in the test on L1210 [1] of 64 mg/kg. In the test on L1210 [2], this compound yielded a T-C of -3.9 g. The T/C with L1210 [3] was 197%. In the test with L1210 [4], the Survival worked out at 6.
